From ChEMBL document CHEMBL1139173, “Novel selective human mitochondrial kinase inhibitors: design, synthesis and enzymatic activity” (Bioorg Med Chem, 2007)

Tests used:
Thymidine kinase [1] = target: T1, Thymidine kinase (Human alphaherpesvirus 1, UniProt Q9QNF7); assay: Inhibition of HSV1 TK assessed as [methyl-3H]dThd phosphorylation
T1 sequence (Q9QNF7 whole entry): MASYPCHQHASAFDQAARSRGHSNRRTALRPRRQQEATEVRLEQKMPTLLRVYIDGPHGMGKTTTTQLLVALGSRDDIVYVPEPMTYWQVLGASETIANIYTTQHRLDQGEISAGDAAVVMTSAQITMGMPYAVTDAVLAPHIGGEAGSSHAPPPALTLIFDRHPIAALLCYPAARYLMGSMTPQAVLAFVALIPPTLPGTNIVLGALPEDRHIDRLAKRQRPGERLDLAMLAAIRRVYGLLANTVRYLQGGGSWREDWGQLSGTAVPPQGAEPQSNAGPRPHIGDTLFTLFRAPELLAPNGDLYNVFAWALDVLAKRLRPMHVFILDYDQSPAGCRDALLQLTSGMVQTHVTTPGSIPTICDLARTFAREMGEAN
How it was run: (§1)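 Purified recombinant GST-fusion kinases (from pGEX-5X-1 cDNAs) assayed in 50 mM Tris–HCl pH 8.0, 2.5 mM MgCl₂, 10 mM DTT, 0.5 mM CHAPS, 3 mg/mL BSA, 2.5 mM ATP, 0.25 µCi [methyl-³H]dThd (2 µM), ± varying inhibitor levels, 37 °C for 30 min. Reactions spotted on DE-81 filter disks, washed, and counted by scintillation. IC50 is the concentration halving dThd phosphorylation.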

Deoxynucleoside kinase = target: T2, Deoxynucleoside kinase (Drosophila melanogaster, UniProt Q9XZT6); assay: Inhibition of Drosophila melanogaster dNK assessed as [methyl-3H]dThd phosphorylation
T2 sequence (Q9XZT6 whole entry): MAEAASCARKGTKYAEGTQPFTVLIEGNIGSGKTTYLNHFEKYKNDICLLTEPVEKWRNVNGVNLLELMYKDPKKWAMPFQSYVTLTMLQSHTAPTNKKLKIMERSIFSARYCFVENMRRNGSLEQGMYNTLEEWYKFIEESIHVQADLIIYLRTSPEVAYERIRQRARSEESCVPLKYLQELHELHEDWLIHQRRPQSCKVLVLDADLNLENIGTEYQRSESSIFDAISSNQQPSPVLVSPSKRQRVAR
How it was run: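 Purified recombinant enzyme expressed as a GST fusion. Mix: 50 mM Tris–HCl pH 8.0, 2.5 mM MgCl2, 10 mM DTT, 0.5 mM CHAPS, 3 mg/mL BSA, 2.5 mM ATP, 2 µM [methyl-3H]dThd (0.25 µCi). Incubated 37 °C, 30 min, with varied inhibitor levels. Aliquots spotted on DE-81 disks, washed, scintillation-counted.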

Thymidine kinase [2] = target: T3, Thymidine kinase (Varicella-zoster virus (strain Dumas) (HHV-3) (Human herpesvirus 3), UniProt P09250); assay: Inhibition of VZV TK assessed as [methyl-3H]dThd phosphorylation; design: species or system Human alphaherpesvirus 3
T3 sequence (P09250 whole entry): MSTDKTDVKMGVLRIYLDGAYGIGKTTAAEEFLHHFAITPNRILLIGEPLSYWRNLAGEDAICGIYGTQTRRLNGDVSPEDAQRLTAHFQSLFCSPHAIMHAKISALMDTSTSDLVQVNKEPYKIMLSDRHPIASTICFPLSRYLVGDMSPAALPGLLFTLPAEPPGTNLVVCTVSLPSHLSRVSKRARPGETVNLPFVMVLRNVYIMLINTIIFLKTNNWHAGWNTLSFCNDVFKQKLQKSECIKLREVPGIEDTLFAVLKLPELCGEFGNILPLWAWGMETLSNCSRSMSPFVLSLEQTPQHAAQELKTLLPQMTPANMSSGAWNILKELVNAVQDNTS

[3] = target: T4, Thymidine kinase 2, mitochondrial (Homo sapiens, UniProt O00142); assay: Inhibition of human TK2 assessed as [methyl-3H]dThd phosphorylation; how it was run: as §1
T4 sequence (O00142 whole entry): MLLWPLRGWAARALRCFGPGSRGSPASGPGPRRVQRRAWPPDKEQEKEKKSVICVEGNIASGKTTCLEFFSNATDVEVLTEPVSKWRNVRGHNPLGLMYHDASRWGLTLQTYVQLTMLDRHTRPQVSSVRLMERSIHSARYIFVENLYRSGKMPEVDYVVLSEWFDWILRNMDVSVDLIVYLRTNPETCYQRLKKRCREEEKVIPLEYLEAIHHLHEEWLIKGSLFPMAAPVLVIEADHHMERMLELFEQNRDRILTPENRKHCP

[4] = target: T5, Thymidine kinase, cytosolic (Homo sapiens, UniProt P04183); assay: Inhibition of human TK1 assessed as [methyl-3H]dThd phosphorylation; how it was run: as §1
T5 sequence (P04183 whole entry): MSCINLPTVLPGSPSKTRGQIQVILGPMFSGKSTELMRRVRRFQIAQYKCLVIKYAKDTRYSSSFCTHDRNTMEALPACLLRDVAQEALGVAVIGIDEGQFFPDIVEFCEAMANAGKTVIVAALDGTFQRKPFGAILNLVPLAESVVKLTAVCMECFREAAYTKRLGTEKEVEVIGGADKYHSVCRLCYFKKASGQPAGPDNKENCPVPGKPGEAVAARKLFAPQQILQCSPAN

## CCCCCCCCCC(=O)O[C@H]1[C@H](O)[C@@H](CO)O[C@H]1n1cc(C)c(=O)[nH]c1=O
Thymidine kinase [1]
  IC50: ≥ 1000 µM

## CC(C)(C)OC(=O)NCCCCCC(=O)O[C@H]1[C@H](O)[C@@H](CO)O[C@H]1n1cc(/C=C/Br)c(=O)[nH]c1=O
Deoxynucleoside kinase
  IC50: 77 µM
Thymidine kinase [2]
  IC50: 277 µM
Thymidine kinase [1]
  IC50: ≥ 500 µM
[3]
  IC50: 61 µM

## COc1ccc(CC(=O)O[C@H]2[C@H](O)[C@@H](CO)O[C@H]2n2cc(/C=C/Br)c(=O)[nH]c2=O)cc1
Deoxynucleoside kinase
  IC50: 182 µM
Thymidine kinase [2]
  IC50: 39 µM
Thymidine kinase [1]
  IC50: 68 µM
[3]
  IC50: 44 µM

## O=c1[nH]c(=O)n([C@@H]2O[C@H](CO)[C@@H](O)[C@@H]2O)cc1/C=C/Br [SORIVUDINE]
Deoxynucleoside kinase
  IC50: 28 µM
Thymidine kinase [2]
  IC50: 3.2 µM
Thymidine kinase [1]
  IC50: 3.6 µM
[4]
  IC50: > 500 µM
[3]
  IC50: 43 µM

## CC(C)(C)OC(=O)NCCCC(=O)O[C@H]1[C@H](O)[C@@H](CO)O[C@H]1n1cc(/C=C/Br)c(=O)[nH]c1=O
Deoxynucleoside kinase
  IC50: 133 µM
Thymidine kinase [2]
  IC50: 130 µM
Thymidine kinase [1]
  IC50: 485 µM
[3]
  IC50: 55 µM

## CCCCC(=O)O[C@H]1[C@H](O)[C@@H](CO)O[C@H]1n1cc(C)c(=O)[nH]c1=O
Thymidine kinase [1]
  IC50: > 1000 µM

## NCCCCCC(=O)O[C@H]1[C@H](O)[C@@H](CO)O[C@H]1n1cc(/C=C/Br)c(=O)[nH]c1=O
Deoxynucleoside kinase
  IC50: > 500 µM
Thymidine kinase [2]
  IC50: 94 µM
Thymidine kinase [1]
  IC50: 322 µM
[4]
  IC50: > 500 µM
[3]
  IC50: > 500 µM

## Nc1nc2c(ncn2[C@@H]2O[C@H](CO)[C@@H](O)[C@@H]2O)c(=O)[nH]1
Deoxynucleoside kinase
  IC50: > 500 µM
Thymidine kinase [2]
  IC50: > 500 µM
Thymidine kinase [1]
  IC50: > 500 µM
[4]
  IC50: > 500 µM
[3]
  IC50: > 500 µM

## CC(C)(C)OC(=O)NCCCCCCCC(=O)O[C@H]1[C@H](O)[C@@H](CO)O[C@H]1n1cc(/C=C/Br)c(=O)[nH]c1=O
Deoxynucleoside kinase
  IC50: 74 µM
Thymidine kinase [2]
  IC50: 349 µM
Thymidine kinase [1]
  IC50: 447 µM
[3]
  IC50: 6.4 µM

## CCCCCCCC(=O)Nc1nc2c(ncn2[C@@H]2O[C@H](CO)[C@@H](O)[C@@H]2OC(=O)CCCCCCC)c(=O)[nH]1
Deoxynucleoside kinase
  IC50: > 500 µM
Thymidine kinase [2]
  IC50: > 500 µM
Thymidine kinase [1]
  IC50: > 500 µM
[4]
  IC50: > 500 µM
[3]
  IC50: > 500 µM

## NCCCC(=O)O[C@H]1[C@H](O)[C@@H](CO)O[C@H]1n1cc(/C=C/Br)c(=O)[nH]c1=O
Deoxynucleoside kinase
  IC50: 160 µM
Thymidine kinase [2]
  IC50: 3.6 µM
Thymidine kinase [1]
  IC50: 17 µM
[4]
  IC50: > 500 µM
[3]
  IC50: 187 µM

## O=C(Cc1ccccc1)O[C@H]1[C@H](O)[C@@H](CO)O[C@H]1n1cc(/C=C/Br)c(=O)[nH]c1=O
Deoxynucleoside kinase
  IC50: 419 µM
Thymidine kinase [2]
  IC50: 268 µM
Thymidine kinase [1]
  IC50: 247 µM
[3]
  IC50: 74 µM

## COCC(=O)O[C@H]1[C@H](O)[C@@H](CO)O[C@H]1n1cc(/C=C/Br)c(=O)[nH]c1=O
Deoxynucleoside kinase
  IC50: 215 µM
Thymidine kinase [1]
  IC50: 84 µM
